# OX1R antag-1: antagonists of human orexin 1 receptor; CHO/OX1R cells, Fluo-8 calcium fluorescence, orexin A; O43613; inhibition, % at 5 µM; 0.43% of 330,000 active; AID 434989;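 active means inhibition above its plate's threshold, mean inhibition of all tested compounds on the plate plus 3 SD, cut at about 37% in these data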;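 further: 0% = orexin A challenge wells and 100% = SB-334867-A antagonist wells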
# GPR7 antagonist: antagonists of human GPR7 (neuropeptides B/W receptor 1) | P48145 | GPR7-expressing cells, fluorescence antagonist assay | inhibition, % at 4.4 µM | 1.1% of 290,000 active | AID 1861; in the data active means inhibition above about 16%, passing the limit was not always enough;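 further: cells stimulated with the agonist NPW; 0% = agonist with vehicle and 100% = vehicle without agonist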
# Target sequence (P48145 whole entry, looked up): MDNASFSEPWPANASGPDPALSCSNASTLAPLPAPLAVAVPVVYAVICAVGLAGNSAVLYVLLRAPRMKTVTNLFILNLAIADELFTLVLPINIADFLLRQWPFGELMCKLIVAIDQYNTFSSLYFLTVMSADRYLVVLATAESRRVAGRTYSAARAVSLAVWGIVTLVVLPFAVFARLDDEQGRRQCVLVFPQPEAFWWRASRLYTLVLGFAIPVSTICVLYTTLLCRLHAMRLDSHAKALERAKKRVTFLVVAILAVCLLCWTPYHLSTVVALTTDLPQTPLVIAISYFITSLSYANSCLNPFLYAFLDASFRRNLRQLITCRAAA
# OX1R antag-2: antagonists of human orexin 1 receptor (OX1R); inhibition, % at 6.6 µM; AID 485270; 1.8% of 330,000 active; OX1R-expressing cells, FRET antagonist read-out; O43613; in the data active means inhibition mostly above about 38%, no sharp cut-off; inactive means mostly below about 40%;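 further: 0% = agonist challenge alone and 100% = reference antagonist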
# CHO parental Ca: counter-screen for OX1R antagonists: effect in parental CHO cells; inhibition, % at 5.6 µM; AID 463079; parental CHO-K1, ATP-induced calcium, Fluo-8 fluorescence; 0.63% of 330,000 active;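 active means inhibition above that plate's mean sample inhibition plus 3 SD, cut at about 26% in these data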;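 further: 0% = ATP-challenged DMSO wells and 100% = DMSO wells without ATP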
#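 Measured by: calcium-sensitive Fluo-8 fluorescence / Test system: CHO parental line / Controls: ATP-challenged DMSO wells low, unchallenged DMSO wells high / Measure: % inhibition / Compound: single nominal dose of 5.6 µM per compound / Replicates: single well per compound, no replicates / Reagent: ATP as calcium-mobilizing challenge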
# GalR3 antagonist: human GalR3 antagonism; O60755; HEK293 GalR3-CNG cAMP membrane potential fluorescence; galR3 body fused to GalR1 C-terminus; inhibition, % at 3 µM; 0.44% of 360,000 active; AID 651719;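 active means inhibition above the screen-wide average plus 3 SD, cut at about 13% in these data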;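 further: forskolin and galanin both at EC90 stimulate the cells; cAMP rise reported by CNG channel membrane potential dye signal; 0% = forskolin plus galanin with DMSO and 100% = forskolin alone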
# Target sequence (O60755 1-299 limits assumed): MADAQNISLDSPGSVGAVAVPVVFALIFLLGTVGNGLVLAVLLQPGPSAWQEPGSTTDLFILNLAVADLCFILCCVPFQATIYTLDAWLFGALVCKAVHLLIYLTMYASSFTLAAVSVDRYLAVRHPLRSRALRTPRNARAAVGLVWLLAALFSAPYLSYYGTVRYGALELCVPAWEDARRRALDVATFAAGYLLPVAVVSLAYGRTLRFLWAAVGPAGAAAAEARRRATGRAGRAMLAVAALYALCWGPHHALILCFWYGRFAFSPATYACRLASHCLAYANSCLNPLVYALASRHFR
# An asterisk follows results filed as active; . = not tested or not shown. Most compounds without a hit are left out; they make up all but 3.1% or so of the library.
SMILES,OX1R antag-1,GPR7 antagonist,OX1R antag-2,CHO parental Ca,GalR3 antagonist
COC(=O)CSc1nnc(-c2ccc(S(=O)(=O)N3CCCC3)cc2)o1,-17,5,18,-8,-6
COc1ccccc1-c1cccc2c3c([nH]c12)[C@@H]1C[C@H]2[C@@H](C(=O)N1CC3)[C@H](C)ON2C,.,.,.,.,-3
Cc1cccc(-c2noc(CN(C(=O)c3ccc4c(c3)OCO4)C(C)C)n2)c1,10,-8,69*,-20,-5
O=C1N=c2ccccc2=C1c1[nH]c(=S)[nH]c1O,-11,-1,43*,5,1
CCCN1Cc2cccc(C(=O)Nc3ccc(-c4nc5ccccc5[nH]4)cc3)c2C1=O,-19,3,19,-20,-9
CC(C)Cn1c(SCC(=O)N2CCc3ccccc3C2)nc2cc(Cl)ccc2c1=O,-29,-3,29,-27,2
O=C(Nc1ccccc1C(=O)Nc1nnc(C(F)(F)F)s1)c1ccccc1,54*,-11,72*,59*,-5
CCCC(=O)Nc1ccc(C(=O)COC(=O)c2cc(C)oc2C)cc1,-15,.,4,-12,-3
CSc1ccc(Oc2cccc3c2S(=O)(=O)N(C2CC2)C[C@@H](COCc2ccccc2)O3)cc1C,.,.,.,.,-5
C[C@@H]1CN(c2ccc(N3CCNC[C@H]3C)cc2C#N)CCN1Cc1ccccc1,.,.,.,.,-8
CCOc1ccc(-c2nnc(-c3cccs3)o2)cc1,-25,-5,21,-12,-3
COC(=O)[C@@]1(Cc2ccc(F)cc2)[C@H]2c3cc(C(=O)N(C)C)n(Cc4ccc(OC)c(OC)c4)c3C[C@H]2CN1C(=O)c1ccccc1,-20,10,5,-16,-9
N#Cc1ccc(NC(=O)Nc2ccc(Oc3ccc(NC(=O)Nc4ccc(C#N)cc4)cc3)cc2)cc1,2,10,17,38*,-7
Cc1cc(/C=C2\SC(=S)N(Cc3ccco3)C2=O)c(C)n1-c1cccnc1,.,-2,.,.,0
Cc1cc(C(=O)N/N=C/c2ccc(-c3ccccc3Cl)o2)n[nH]1,4,-13,70*,-18,-4
CCCN1CCN(c2nc(-c3cccs3)nc3ccccc23)CC1,-11,0,10,-15,-4
CC(C)COc1ccc(S(=O)(=O)NNC(=O)c2cc3ccccc3o2)cc1,26,-5,29,43*,-4
CCCCn1c(=N)n(CC(O)COc2ccccc2)c2ccccc21 (stereo not given),-27,10,15,-29,-4
Cc1cc(C)nc(N/N=C/c2c[nH]c3ccccc23)n1,-13,0,11,-16,3
CC1(c2ccc(Cl)cc2Cl)NC(=O)N(CC(=O)NC2CCCCC2)C1=O (stereo not given),-19,.,1,-21,-4
C/C=C(/C)C(=O)OC1CC(C)(C)C[C@H]2C3=CC[C@@H]4[C@@]5(C)CCC(O[C@@H]6O[C@@H](C(=O)O)[C@@H](O)C(O[C@@H]7OC[C@H](O)[C@@H](O)[C@@H]7O[C@@H]7OC(CO)C(O)[C@@H](O)[C@@H]7O)C6O[C@@H]6OC(CO)C(O)C(O)C6O)[C@@](C)(CO)[C@@H]5CC[C@]4(C)[C@]3(C)CC(O)[C@@]12CO (stereo not given in full),104*,.,24,101*,.
O=C(COc1ccc([N+](=O)[O-])cc1)Nc1ccc2c(c1)CCC2,10,.,9,-9,-2
CCCn1nnnc1NCc1cccc(Cl)c1,-12,-4,17,-9,-10
N=c1c(C(=O)NC2CCCC2)cc2c(=O)n3ccccc3nc2n1C1CCCC1,-7,-6,32,-1,4
Cc1ccc2c(c1)c1c3n2CC(=C2C(=O)OC(C)(C)OC2=O)NC3CCC1 (stereo not given),28,-6,43*,-12,-1
SMILES,OX1R antag-1,GPR7 antagonist,OX1R antag-2,CHO parental Ca,GalR3 antagonist
COc1ccc(/C=C(/NC(=O)c2ccco2)C(=O)NCc2ccco2)cc1,.,.,.,.,-9
COc1ccc(OCCCC(=O)Nc2ccc(S(=O)(=O)N3CCOCC3)cc2)cc1,2,.,2,-15,0
CCc1noc(C)c1C(=O)OCC(=O)Nc1nc(-c2ccc(F)c(F)c2)cs1,69*,.,21,36*,-5
Cc1cccc(OCc2nc(C#N)c(N3CC(C)CC(C)C3)o2)c1 (stereo not given),-39,21*,8,38*,-3
CCC(CC)C(=O)Nc1ccc(Sc2ccc([N+](=O)[O-])cc2)cc1,60*,-12,41*,25,-7
Cc1cc2nc(-c3cccc(Cl)c3)c(CC(C)(C)C)n2c(C)c1Br,.,.,.,.,-6
COc1cc(OC)cc(-c2nc3cc(C)ccc3o2)c1,-3,-14,42*,-16,0
CC(=O)OC[C@]12CC[C@H]3[C@@](C)(CC[C@H]4C(C)(C)CCC[C@]34C)[C@@H]1C[C@H](C1=CC(=O)O[C@H]1OC(C)=O)O2,51*,.,-2,46*,.
CSc1cccc(NC(=S)N(Cc2ccc(C)cc2)Cc2cccnc2)c1,14,-20,31,46*,-6
Cc1ccc(N(C)C2=NC(=O)CS2)cc1Cl,-7,-19,4,-7,-4
CCN(c1ccccc1)S(=O)(=O)c1ccc(C(=O)N2CCN(c3ccccc3)CC2)cc1,-11,.,10,-8,-5
NS(=O)(=O)c1cccc(NC(=O)CN2CCc3ccccc32)c1,7,-3,12,14,1
Cc1c(CCOC(=O)c2ccccc2)sc[n+]1CC(=O)c1ccc(Br)cc1,-17,20*,13,-7,.
CCn1c2ccccc2c2nnc(SCc3ccccc3)nc21,-29,2,40,32*,-3
C/C(CCCO)=N/Nc1ccc([N+](=O)[O-])cc1[N+](=O)[O-],15,0,44*,4,-4
CCOC(=O)C1=C(C)c2ccccc2N(C(=O)OC)C1(C)C(=O)OCC (stereo not given),19,.,33*,-18,-5
O=C(NCC1COc2ccccc2O1)c1cccc(S(=O)(=O)NCc2ccccc2)c1 (stereo not given),-9,.,51*,-10,-3
O=[N+]([O-])c1ccc(C[n+]2cccc3c4ccccc4ccc32)cc1,-6,-16,49*,-2,0
COC(=O)C1=C(C)N(Cc2ccc(C(F)(F)F)cc2)C(=NCc2ccccc2)NC1c1ccc(Cl)cc1 (stereo not given),.,.,.,.,-7
COc1ccccc1C(=O)NNC(=S)NC(=O)c1ccco1,50*,1,28,31,-2
O=C(NS(=O)(=O)NC1CCCCC1)C1=C(N2CCCC2)COC1=O,14,.,-5,5,8
C/C(Cn1nnc([N+](=O)[O-])n1)=N\NC(=O)c1ccccc1Cl,8,-11,42*,-9,0
COc1ccc(NC(=S)NNc2ccc(C(=O)O)cc2)cc1,-4,-1,18,-7,-8
CC(C)N(C(=O)Cn1c(-c2ccccc2Cl)nc2ccccc21)c1ccccc1,-15,9,24,-17,5
CCn1c(CNC(=O)COc2ccc(C(C)C)cc2)nnc1SCC(=O)Nc1ccccc1,-16,-16,14,-24,-1
COc1ccc(C(=O)Nc2ccc(Cl)c(S(=O)(=O)N3CCOCC3)c2)cc1,43*,.,24,15,-5

# Screening data (PubChem)
